Usually Ki stands for a measure of affinity in units of concentration, obtained from inhibition or displacement. Higher therefore signals a looser hold on the target. For orientation: IC50 means the concentration that inhibits the measured activity by half. A low value points to inhibition by little substance. For orientation: ED50 means the dose that gives a 50% effect, or the effect in half of the subjects. The low end stands for greater potency, the high end for weaker potency.

This is an account of results in ChEMBL document CHEMBL1129385, “Aspartic acid conjugates of 2-(3,4-dichlorophenyl)-N-methyl-N-[(1S)-1(3-aminophenyl)-2-(1-pyrrolidi nyl) ethyl]acetamide: kappa opioid receptor agonists with limited access to the central nervous system” (J Med Chem, 1996).

Each structure is given as a SMILES string.

The target of assay [1] is T1, Kappa-type opioid receptor (Cavia porcellus, UniProt P41144). Briefly: Compound was tested for the binding affinity and selectivity by competitive inhibition of radioligands on opioid kappa receptor in guinea pig brain membranes. It counts as cell membranes, Membrane. The gist of the method:
(§1)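 Competition binding in guinea pig brain membranes for κ opioid sites against 1 nM [³H]U69,593, using a modified Werling method. Ki values are arithmetic means of three experiments.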

The species named for a further assay is Cavia porcellus. Briefly: Compound was tested for their agoinst potencies on the electrically stimulated Guinea pig ileal longitudinal muscle preparation. It is filed as functional. The following applies: Muscle tissue.
Assay [2] relates to Mus musculus. Briefly: Peak time for Antinociception writhing(min) by iv administration in mice. It is filed as functional. On the technique in general: Writhing tests count abdominal constrictions after an irritant is injected.
For assay [3], the system named is Mus musculus. Briefly: Peak time for Antinociception writhing(min) by icv administration in mice. It counts as functional.
Assay [4] relates to Mus musculus. Briefly: Compound was evaluated for Antinociceptive potencies in mice for in vivo activity in Analgesic activity in the second phase of the mouse formalin assay by iv administration. It is filed as functional.
The next assay has as its target Mu-type opioid receptor (Cavia porcellus, UniProt P97266). Description: Compound was tested for the binding affinity and selectivity by competitive inhibition of radioligands on opioid Mu receptor in guinea pig brain membranes. It counts as cell membranes, Membrane. The gist of the method: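 Competition binding in guinea pig brain membranes for μ opioid sites against 2 nM [³H]DAMGO, using a modified Werling method. Ki values are arithmetic means of three experiments.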

Assay [5] deals with Mus musculus. Description: Peak time for Antinociception Tail-flick(min) by icv administration in mice. It counts as functional.
Assay [6] relates to Mus musculus. Description: Compound was evaluated for Antinociceptive potencies in mice for in vivo activity Mouse abdominal stretch assay by icv administration. It is filed as functional. The following applies: Abdomen, central.
Assay [7] concerns Mus musculus. Description: Peak time for Antinociception Tail-flick(min) by iv administration in mice. It counts as functional.
The subject of assay [8] is Mus musculus. Briefly: Compound was evaluated for Antinociceptive potencies in mice for in vivo activity in mouse tail-flick by icv administration. The following applies: central. It is filed as functional.
Assay [9] is filed under the species Mus musculus. Briefly: Compound was tested for their agoinst potencies on the electrically stimulated mouse vas deferens. It counts as functional.
Assay [10] concerns Mus musculus. Briefly: Compound was evaluated for Antinociceptive potencies in mice for in vivo activity in mouse tail-flick by iv administration. It counts as functional.
The target in assay [11] is T1, Kappa-type opioid receptor. Briefly: Compound was tested for the binding affinity and selectivity by competitive inhibition of radioligands on Opioid receptor kappa 1 in guinea pig brain membranes. It is filed as cell membranes, Membrane. The gist of the method:
as §1

For `CN(C(=O)Cc1ccc(Cl)c(Cl)c1)[C@H](CN1CCCC1)c1cccc(NC(=O)[C@@H](N)CC(=O)O)c1`, the Ki came out at 0.34 nM in assay [1] and 462 nM on Mu-type opioid receptor. For the same compound, the IC50 in the assay filed under Cavia porcellus was found to be 0.84 nM; in the assay listed under Mus musculus [9] it was 2.49 nM. Also, the Time is 10 min with Mus musculus [2], 10 min with Mus musculus [3], 30 min in the assay on Mus musculus [5] and 20 min with Mus musculus [7]. In addition, the ED50 in the assay on Mus musculus [4] was 0.01 µmol/kg; with Mus musculus [6] it was 0.0068 µmol/kg; in the assay on Mus musculus [8], 0.335 µmol/kg; with Mus musculus [10], 0.85 µmol/kg.
Turning to `CN(C(=O)Cc1ccc(Cl)c(Cl)c1)[C@H](CN1CCCC1)c1cccc(NC(=O)[C@H](N)CC(=O)O)c1`, the IC50 stood at 4.59 nM in the assay filed under Cavia porcellus and 4.06 nM in the assay filed under Mus musculus [9]. In addition, the Ki worked out at 1.2 nM in assay [11] and 280 nM at Mu-type opioid receptor. Further, the Time in the assay on Mus musculus [2] and in the assay with Mus musculus [3] was 10 min each time. Besides, the ED50 with Mus musculus [4] came out at 1.05 µmol/kg; in the assay with Mus musculus [6], 0.046 µmol/kg.
On to `CN(C(=O)Cc1ccc(Cl)c(Cl)c1)[C@H](CN1CCCC1)c1cccc(NC(=O)C[C@H](N)C(=O)O)c1`, for which the figures for the IC50 in the assay filed under Cavia porcellus and in the assay listed under Mus musculus [9] were 0.55 nM and 6.36 nM, respectively. The Time with Mus musculus [2] is recorded as 10 min; with Mus musculus [3], 30 min; in the assay on Mus musculus [5], 30 min; with Mus musculus [7], 30 min. The figures for the ED50 in the assay with Mus musculus [6], in the assay on Mus musculus [8] and with Mus musculus [10] were 0.011 µmol/kg, 0.502 µmol/kg and 5.12 µmol/kg, respectively.
